Test results as given in publication PMC3944097 (ACS chemical biology, 2013).

Columns and labels:
[1] = type: in vivo, mice; conditions: for half-life: mouse, iv
Procedure, shortened: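 Female athymic nude mice bore SCC-7 tumours, grown from 1 × 10^6 cells injected subcutaneously into the right front flank and used at ~300 mm3. Probe was given intravenously via the tail vein. Blood was sampled at 1, 5, 15, 30, 45 and 60 min. Intact probe and the Met1/Met2 fragments were measured by HPLC–QTRAP LC–MS using a single MRM transition, with triplicate injections.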

MMP-13 = MMP-13 (Homo sapiens, UniProt P45452); experiment: LC/MS analysis of probe fragmentation on incubation with MMP-13; type: biochemical; conditions: for metabolites found after incubation with MMP-13: 2 h incubation with MMP-13, LC/MS
Procedure, shortened: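 Test compound (1 μM) incubated with MMP-13 catalytic domain (40 nM) at 37 °C in 50 mM Tris, 10 mM CaCl2, 150 mM NaCl, 0.05% Brij35, pH 7.8. Aliquots were taken every 10 min to 60 min, then every 20 min to 120 min. Each was quenched with an equal volume of acetonitrile containing 10% HCOOH. Fragments were identified by UPLC–Q-Tof LC–MS.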

[2] = LC/MS identification of parent probe, Met1 and Met2 in tumor, plasma and liver; type: in vivo, mice; conditions: 60 min after probe injection; for species detected in liver: liver homogenate; for species detected in liver / parent probe in plasma: LC/MS; for species detected in SCC-7 tumor: tumor homogenate, high sensitivity LC/MS
Procedure, shortened: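 Female athymic nude mice bore subcutaneous SCC-7 tumours (~300 mm3) and received probe intravenously via the tail vein. At 60 min, plasma, tumour and liver were collected. Tissues were weighed, stored in liquid nitrogen and homogenised in H2O/acetonitrile 50/50 containing 10% HCOOH. After pellet removal, extracts were lyophilised and redissolved in the same solvent. High-sensitivity LC–MS then screened for parent probe, Met1 and Met2.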

different MMPs = experiment: Specificity and selectivity of probes to MMP enzymes; type: biochemical; conditions: fluorescence activation by MMP enzymes (Figure 2a)
[3] = system: catalytic domain of MMP-13; experiment: reaction buffer; conditions: 37 °C, up to 120 min

CCN(CC)c1ccc2nc3ccc(N=Nc4ccc(N(C)CCCC(=O)NCCCC[C@H](NC(=O)CNC(=O)[C@H](CCCNC(=N)N)NC(=O)[C@@H](NC(=O)CNC(=O)[C@H](CC(C)C)NC(=O)[C@@H]5CCCN5C(=O)CNC(=O)CCCCC[N+]5=C(C=CC=CC=C6N(CC)c7ccc8c(S(=O)(=O)[O-])cc(S(=O)(=O)O)cc8c7C6(C)C)C(C)(C)c6c5ccc5c(S(=O)(=O)[O-])cc(S(=O)(=O)O)cc65)C(C)C)C(=O)NCC(=O)NCC(=O)NCCOCCOCCOCCOCCOCCOCCOCCOCCOCCOCCOCCO)cc4)cc3[n+](-c3ccccc3)c2c1 [L-MMP-P12]
intact probe in blood samples at 45 min after injection ([1]; mice, i.v., blood, LC/MS): almost no intact L-MMP-P12 can be detected | half-life ([1]; blood): 7.81 ± 0.25 min | metabolites found after incubation with MMP-13 (MMP-13): two major fragments | species detected in liver [2]: only Met2 fragment could be detected | parent probe in plasma [2]: very little L-MMP-P12 was found | species detected in SCC-7 tumor [2]: only Met2 was detected while no parent probe or Met1 was found

CCN(CC)c1ccc2nc3ccc(N=Nc4ccc(N(C)CCCC(=O)NCCCC[C@@H](NC(=O)CNC(=O)[C@H](CCCNC(=N)N)NC(=O)[C@@H](NC(=O)CNC(=O)[C@H](CC(C)C)NC(=O)[C@@H]5CCCN5C(=O)CNC(=O)CCCCC[N+]5=C(C=CC=CC=C6N(CC)c7ccc8c(S(=O)(=O)[O-])cc(S(=O)(=O)O)cc8c7C6(C)C)C(C)(C)c6c5ccc5c(S(=O)(=O)[O-])cc(S(=O)(=O)O)cc65)C(C)C)C(=O)NCC(=O)NCC(=O)NCCOCCOCCOCCOCCOCCOCCOCCOCCOCCOCCOCCO)cc4)cc3[n+](-c3ccccc3)c2c1 [D-MMP-P12]
Met1/Met2 ratio in blood ([1]; mice, i.v., blood samples at 1, 5, 15, 30, 45 and 60 min p.i., LC/MS): much higher than that of L-MMP-P12 at all the time points examined | half-life ([1]; blood): 29.8 ± 0.45 min | metabolites found after incubation with MMP-13 (MMP-13): only the MMP specific metabolite Met1 but not Met2 was found | species detected in liver [2]: only Met2 fragment could be detected | parent probe in plasma [2]: still detectable after 1 h | species detected in SCC-7 tumor [2]: parent D-MMP-P12 probe, Met1 and Met2 were all detectable | enzyme specificity and selectivity over different MMPs (different MMPs): very similar enzyme specificity and selectivity with L-MMP-P12

Cy5.5-GPLGVR [Met2]
further cleavage of metabolite by MMP-13 (MMP-13; incubation with MMP-13, LC/MS, late time points): can be further cut by MMP-13 to form Met1

GPLGVRGKGG
cleaved bond [3]: Gly4-Val5, major
